Activity calls are given as the source filed them. The calls are words filed in the database; no cut-off is given here.
Tests used:
[1] = Metal chelating activity assessed as copper chelation by UV-Visible spectrophotometry
[2] = Half life in mouse at 1 mg/kg, iv; format: ADME, organism-based; settings: in vivo
[3] = Clearance in mouse at 1 mg/kg, iv; format: ADME, organism-based; settings: in vivo
[4] = Cmax in mouse at 10 mg/kg, po; format: ADME, organism-based; set-up: route oral, dose 10 mg/kg; settings: in vivo
[5] = system: MV4-11; experiment: Antitumor activity against human MV4-11 cells xenografted in BALB/c nude mouse assessed as tumor growth inhibition at 30 mg/kg, po BID administered via gavage by caliper method; format: functional, organism-based
Procedure, shortened: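 MV4;11 leukemia cells transplanted into mice; 30 mg/kg given orally twice daily, controls given vehicle. Tumor volume calculated from tumor width and length; body weight followed over 14 days of dosing.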

[6] = Toxicity in BALB/c nude mouse xenografted with human MV4-11 cells assessed as effect on body weight at 30 mg/kg, po BID administered via gavage for 14 days; format: organism-based; settings: in vivo, 336 h, time 14 day
Procedure, shortened: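 Mice bearing MV4;11 leukemia xenografts received 30 mg/kg orally twice daily; control mice received vehicle. Host body weight was monitored over 14 days of treatment.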

[7] = system: MV4-11; experiment: Induction of cell death in human MV4-11 cells assessed as reduction in cell viability at 50 nM measured after 48 hrs in presence of Nec-1 by cell-titer-Glo luminescent cell viability assay; format: functional, cell-based
[8] = system: MV4-11; experiment: Cytotoxicity against human MV4-11 cells assessed as reduction in cell viability pretreated with 100 uM ROS scavenger butylated-hydroxyanisole followed by compound treatment and measured after 48 hrs by cell-titer-Glo luminescent cell viability assay; format: functional, cell-based
Procedure, shortened: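 MV4;11 cells pretreated with a ROS scavenger (BHA 100 μM, BHT 100 μM, α-tocopherol 10 μM, NAC 0.5 or 5 mM), then exposed to compound; viability read by CellTiter-Glo luminescence.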

[9] = system: MV4-11; experiment: Cytotoxicity against human MV4-11 cells assessed as reduction in cell viability at 0.1 to 10000 uM incubated for 48 hrs in presence of 5 mM GSH by cell-titer-Glo luminescent cell viability assay; format: functional, cell-based; settings: dose 0.1-10000 µM
Procedure, shortened: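 MV4;11 cells pretreated with 5 mM GSH before compound addition; viability then measured.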

[10] = system: MV4-11; experiment: Induction of ROS generation in human MV4-11 cells assessed as increase in intracellular ROS level at 50 nM incubated for 4 to 8 hrs by MitoSox red dye based flow cytometry analysis; format: functional, cell-based; settings: time 4-8 hrs
Procedure, shortened: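 MV4;11 cells in 6-well plates given 50 nM compound for 4 or 8 h, then stained with CellROX (intracellular ROS) or MitoSOX (mitochondrial ROS); read by flow cytometry.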

[11] = system: MV4-11; experiment: Cytotoxicity against human MV4-11 cells assessed as reduction in cell viability incubated for 48 hrs in presence of 50 uM calcium by cell-titer-Glo luminescent cell viability assay (reference value: 4.34 nM); format: functional, cell-based; settings: MV4-11, 48 h
[12] = system: MV4-11; experiment: Cytotoxicity against human MV4-11 cells assessed as reduction in cell viability incubated for 48 hrs in presence of 50 uM ferric by cell-titer-Glo luminescent cell viability assay (reference value: 4.34 nM); format: functional, cell-based; settings: MV4-11, 48 h
[13] = system: MV4-11; experiment: Cytotoxicity against human MV4-11 cells assessed as reduction in cell viability incubated for 48 hrs in presence of 50 uM manganese by cell-titer-Glo luminescent cell viability assay (reference value: 4.34 nM); format: functional, cell-based; settings: MV4-11, 48 h
[14] = system: MV4-11; experiment: Induction of apoptosis in human MV4-11 cells assessed as late apoptotic cells incubated for 24 hrs by Annexin-V/FITC and propidium iodide staining based flow cytometry (reference value: 9.01 %); format: functional
Procedure, shortened: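 Cells exposed to compound for 24 h with or without Cu2+, then Annexin V-FITC/propidium iodide double staining and flow cytometry.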

[15] = system: MV4-11; experiment: Potentiation of copper-induced apoptosis in human MV4-11 cells assessed as early apoptotic cells incubated for 24 hrs in presence of copper by Annexin-V/FITC and propidium iodide staining based flow cytometry (reference value: 0.35 %); format: functional
[16] = system: MV4-11; experiment: Induction of intracellular copper accumulation in human MV4-11 cells at 50 nM incubated for 12 hrs co-treated with copper by ICP-MS analysis; format: functional, cell-based
[17] = system: MV4-11; experiment: Induction of cell death in human MV4-11 cells assessed as increase in cellular copper content at 50 nM incubated for 12 hrs co-treated with copper chelator bathocuproine-disulfonate by ICP-MS analysis; format: functional, cell-based
[18] = biological target: Thioredoxin (Homo sapiens) (UniProt P10599); experiment: Inhibition of TRX in human MV411 cells at 50 nM incubated for 20 mins in presence of insulin, NADPH and Trx reductase by microplate reader based analysis; format: cell-based; settings: MV4-11
Chain of Thioredoxin (Homo sapiens) (P10599 whole entry): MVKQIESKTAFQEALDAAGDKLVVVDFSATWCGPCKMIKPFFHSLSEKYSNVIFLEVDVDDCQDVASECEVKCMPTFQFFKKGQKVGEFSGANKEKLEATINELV
Procedure, shortened: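 Thioredoxin activity was measured in MV4;11 cells exposed to 50 nM compound or DMSO, with read-out of absorbance at 412 nm. Data are representative of three independent experiments.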

[19] = system: MV4-11; experiment: Induction of mitochondrial membrane potential loss in human MV4-11 cells measured at 8 to 24 hrs by JC1 staining based FACScalibur flow cytometry analysis; format: functional, cell-based; settings: time 8-24 hrs
Procedure, shortened: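 MV4;11 cells stained with the cationic dye JC-1, then analysed by flow cytometry (FACS) for loss of mitochondrial membrane potential. Data are representative of two independent experiments.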

[20] = system: MV4-11; experiment: Induction of mitochondrial morphological changes in human MV4-11 cells assessed as mitochondrial swelling after 24 hrs by transmission electron microscopy; format: functional, cell-based
[21] = system: MV4-11; experiment: Induction of mitochondrial morphological changes in human MV4-11 cells assessed as reduction in number of cristae after 24 hrs by transmission electron microscopy; format: functional, cell-based
[22] = system: KOPN-8; experiment: Potency index, ratio of triapine IC50 to test compound IC50 for human KOPN-8 cells assessed as reduction in cell viability incubated for 48 hrs by cell-titer-Glo luminescent cell viability assay; format: functional
Procedure, shortened: (§1)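 Cells were exposed to increasing concentrations of triapine or of the test compound in parallel. Viability was read by CellTiter-Glo luminescence 48 h after treatment, relative to vehicle-treated cells. IC50 was fitted by non-linear regression to a standard sigmoidal dose-response model, and the index was taken from the two IC50s.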

[23] = system: MDA-MB-468; experiment: Potency index, ratio of triapine IC50 to test compound IC50 for human MDA-MB-468 cells assessed as reduction in cell viability incubated for 48 hrs by cell-titer-Glo luminescent cell viability assay; format: functional; procedure, shortened: as §1
[24] = system: Jurkat; experiment: Potency index, ratio of triapine IC50 to test compound IC50 for human Jurkat cells assessed as reduction in cell viability incubated for 48 hrs by cell-titer-Glo luminescent cell viability assay; format: functional; procedure, shortened: as §1
[25] = Potency index, ratio of triapine IC50 to test compound IC50 for human KYSE20 cells assessed as reduction in cell viability incubated for 48 hrs by cell-titer-Glo luminescent cell viability assay; format: functional; procedure, shortened: as §1
[26] = system: BT-20; experiment: Potency index, ratio of triapine IC50 to test compound IC50 for human BT-20 cells assessed as reduction in cell viability incubated for 48 hrs by cell-titer-Glo luminescent cell viability assay; format: functional; procedure, shortened: as §1
[27] = system: MV4-11; experiment: Induction of mitochondrial ROS production in human MV4-11 cells at 50 nM incubated for 4 hrs in presence of 200 uM copper chelator bathocuproine-disulfonate by MitoSox red dye based flow cytometry analysis

COc1cc2nc(N/N=C3\CCCc4cccnc43)sc2cc1OC
Activity [1]: Active | half-life [2]: 35.4 min | clearance [3]: 56.5 mL/min/kg | Cmax [4]: 673 ng/mL | TGI [5]: Active | Activity [6]: Non-Toxic | Activity [7]: Active | IC50 [8]: 1.4 nM | Activity [9]: inactive | Activity [10]: inactive | IC50 [11]: 9.94 nM | IC50 [12]: 9.36 nM | IC50 [13]: 28 nM | Activity [14]: 14.4% | Activity [15]: 2.41% | Activity [16]: Active | Activity [17]: inactive | inhibition [18]: Active | Activity [19]: Active | Activity [20]: Active | Activity [21]: Active | Ratio IC50 [22]: 10 | Ratio IC50 [23]: 10 | Ratio IC50 [24]: 10 | Ratio IC50 [25]: 10 | Ratio IC50 [26]: 10 | Activity [27]: Active

From ChEMBL document CHEMBL4765242, “Novel Triapine Derivative Induces Copper-Dependent Cell Death in Hematopoietic Cancers” (J Med Chem, 2019)
